In ChEMBL document CHEMBL4428023, “1,4-Dihydropyridines Active on the SIRT1/AMPK Pathway Ameliorate Skin Repair and Mitochondrial Function and Exhibit Inhibition of Proliferation in Cancer Cells” (J Med Chem, 2016):
Activity calls are given as the source filed them. The calls are words filed in the database; no cut-off is given here.

Experiments:
[1] = test system: A549; assay: Antiproliferative activity against human A549 cells assessed as cell viability after 72 hrs by MTT assay; assay type: functional, cell-based; details: A549, 72 h
How it was run: (§1)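 Cells grown in RPMI with 10% fetal calf serum and penicillin, seeded in sextuplicate at 3 × 10^3 cells/well. After 24 h, cells were exposed 72 h to 5–200 µM. Viability was measured by MTT and expressed as treated/untreated × 100. IC50 was calculated from three independent experiments, reported as mean ± SD.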

[2] = biological target: T1, NAD-dependent protein deacetylase sirtuin-1 (Homo sapiens) (UniProt Q96EB6); assay: Activation of full-length GST-tagged recombinant human SIRT1 assessed as enzyme activity obtained without subtraction of intrinsic fluorescence using p53-based untagged peptide as substrate at 50 uM after 30 mins by SIRTainty assay
T1 sequence (whole entry): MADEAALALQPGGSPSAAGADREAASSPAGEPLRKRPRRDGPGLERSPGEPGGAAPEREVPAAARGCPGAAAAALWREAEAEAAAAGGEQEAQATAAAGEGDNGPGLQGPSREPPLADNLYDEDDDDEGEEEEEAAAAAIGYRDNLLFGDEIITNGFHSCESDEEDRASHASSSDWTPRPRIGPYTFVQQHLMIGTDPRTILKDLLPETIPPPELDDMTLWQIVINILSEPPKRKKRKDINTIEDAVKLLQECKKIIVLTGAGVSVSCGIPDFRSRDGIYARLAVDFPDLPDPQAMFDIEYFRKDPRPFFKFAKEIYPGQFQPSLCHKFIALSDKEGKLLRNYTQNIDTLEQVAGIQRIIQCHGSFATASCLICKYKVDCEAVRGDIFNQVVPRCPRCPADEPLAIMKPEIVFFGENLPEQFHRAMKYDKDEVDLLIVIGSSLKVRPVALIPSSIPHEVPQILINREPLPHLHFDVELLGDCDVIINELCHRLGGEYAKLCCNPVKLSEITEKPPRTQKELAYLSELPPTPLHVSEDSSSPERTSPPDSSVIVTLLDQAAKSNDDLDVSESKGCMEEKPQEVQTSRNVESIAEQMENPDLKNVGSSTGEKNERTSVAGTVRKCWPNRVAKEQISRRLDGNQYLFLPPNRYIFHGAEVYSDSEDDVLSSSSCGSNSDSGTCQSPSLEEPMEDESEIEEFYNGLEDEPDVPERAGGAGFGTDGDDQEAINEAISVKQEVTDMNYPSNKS

[3] = test system: HCT-116; assay: Antiproliferative activity against human HCT116 cells assessed as cell viability after 72 hrs by MTT assay; assay type: functional, cell-based; details: HCT-116, 72 h; how it was run: as §1
[4] = test system: HaCaT; assay: Activation of AMPK/SIRT1 in human HaCaT cells assessed as nitric oxide production incubated for 1 hr by DAF-2D staining-based fluorescence assay; assay type: cell-based
How it was run: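 HaCaT keratinocytes grown in DMEM with 10% FBS and antibiotics. Cells treated 1 h (single-point 1 µM; dose-response at 5, 25, 50 µM). 5 µM DAF-2D added to complete medium. Cells then washed in PBS, trypsinized and analysed by flow cytometry for DAF fluorescence (ex 485/em 538 nm). Read-out is % DAF-positive cells relative to DMSO control.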

[5] = test system: Mus musculus; assay: Wound healing activity in CD1 mouse assessed as increased wound closure at 1 uM administered topically on wound everyday for 14 days by biopsy punch assay; assay type: functional, organism-based
How it was run: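 Male CD1 mice, 8 weeks old, anaesthetized i.p. with medetomidine 1 mg/kg plus ketamine 75 mg/kg, then biopsy-punch wounded. Compound (1 µM) in 20 µL saline applied directly to the wound daily for 14 days; solvent-treated group as control. Epithelial gap and % wound closure followed over time.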

[6] = Antiproliferative activity against human SAN cells assessed as cell viability after 72 hrs by MTT assay; assay type: functional, cell-based; how it was run: as §1
[7] = biological target: T1, NAD-dependent protein deacetylase sirtuin-1 (Homo sapiens); assay: Activation of SIRT1 in […] at 1 uM by fluorimetric assay; assay type: cell-free; details: HaCaT, TDE = time-dependent effect
[8] = biological target: T1, NAD-dependent protein deacetylase sirtuin-1 (Homo sapiens); assay: Activation of full-length GST-tagged recombinant human SIRT1 assessed as enzyme activity obtained with subtraction of intrinsic fluorescence using p53-based untagged peptide as substrate at 50 uM after 30 mins by SIRTainty assay
[9] = test system: HaCaT; assay: Activation of AMPK/SIRT1 in human HaCaT cells assessed as nitric oxide production at 10 uM incubated for 1 hr in presence of compound C by DAF-2D staining-based fluorescence assay; assay type: cell-based
How it was run: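 HaCaT cells in DMEM with 10% FBS. DHP (10 µM) given for 1 h alone or together with 10 µM AMPK inhibitor compound C or 10 µM SIRT1 inhibitor EX-527. Intracellular NO read by flow cytometry after loading with 5 µM DAF-2D in medium (ex 485/em 538 nm). Expressed as % DAF-positive cells versus DMSO.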

[10] = species on record: Cavia porcellus; assay: Potency index, ratio of potency for test compound to potency for nifedipine for inhibition of calcium channel in guinea pig ileum longitudinal smooth muscle assessed as inhibition of calcium-induced contraction; assay type: tissue-based

For CCOC(=O)C1=CN(C(=O)c2ccccc2)C=C(C(=O)OCC)C1c1ccccc1, the IC50 [1] was 169 µM, the Activity [2] was 244% and the IC50 [3] was 62 µM. The Activity [4] was “Dose-dependent effect”, the Activity [5] was “Active” and the IC50 [6] was 161 µM. For the same compound, the Activity [7] was “Tde”, the Activity [8] was 153% and the Activity [9] was “inactive”. The Ratio [10] was 720.
